Source: PubChem
In the library only some 1.8% were active in any assay of this set; here they are far more common.
CHRM5 agonist: CHRM5 agonism in calcium assay; P08912; CHO-K1 hM5 cells, Fluo-8 calcium fluorescence; 0% DMSO wells, 100% maximal acetylcholine response; activation, % at 3 µM; actives 0.19% (n = 360,000);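 active means activation above the run's mean over test compounds plus 3 SD, cut at about 23% in these data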;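 further: signal is peak over basal fluorescence ratio across the kinetic read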
CHRM4 PAM: positive allosteric modulators of human muscarinic M4 receptor | P08173 | CHO-K1 hM4/Gqi5, Fluo-8 calcium fluorescence, ACh EC20; 0% = ACh EC20, 100% = maximal ACh | activation, % at 3 µM | actives 0.4% (n = 360,000);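 active means activation above its plate's cutoff, the mean activation of sample wells plus 3 SD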
Target sequence (P08173 whole entry, looked up): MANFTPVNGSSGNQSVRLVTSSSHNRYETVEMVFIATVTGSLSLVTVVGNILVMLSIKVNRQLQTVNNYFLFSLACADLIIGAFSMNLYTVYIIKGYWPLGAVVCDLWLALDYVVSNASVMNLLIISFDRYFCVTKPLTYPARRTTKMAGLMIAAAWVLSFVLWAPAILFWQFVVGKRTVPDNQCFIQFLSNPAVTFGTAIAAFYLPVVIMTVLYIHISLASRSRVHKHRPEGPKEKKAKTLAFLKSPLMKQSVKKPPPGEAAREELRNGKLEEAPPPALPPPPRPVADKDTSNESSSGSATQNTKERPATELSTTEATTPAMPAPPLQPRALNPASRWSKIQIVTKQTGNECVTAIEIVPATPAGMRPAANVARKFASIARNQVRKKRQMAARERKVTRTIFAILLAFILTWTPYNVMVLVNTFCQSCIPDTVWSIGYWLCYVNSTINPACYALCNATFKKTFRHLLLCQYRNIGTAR
CHRM4 agonist: agonists of human muscarinic M4 receptor (CHRM4). P08173. CHO-K1 hM4/Gqi5, Fluo-8 calcium fluorescence; vehicle 0%, full acetylcholine response 100%. activation, % at 3 µM. actives 0.14% (n = 360,000). AID 624127;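 active means activation above the run mean over all test wells plus 3 SD, cut at about 32% in these data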;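 further: peak over basal fluorescence ratio per well then scaled between controls; 0% = DMSO wells and 100% = acetylcholine at EC100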
CHRM4 antagonist: CHRM4 antagonism in calcium assay. P08173. CHO-hM4 cells, ACh EC80, Fluo-8 calcium fluorescence. inhibition, % at 3 µM. actives 0.73% (n = 360,000);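 active means inhibition above its plate's cutoff, the mean inhibition of sample wells plus 3 SD, cut at about 27% in these data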;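 further: 0% = acetylcholine EC80 with DMSO and 100% = DMSO without agonist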
M5 antag: CHRM5 antagonism in calcium assay | actives 0.59% (n = 360,000) | CHO-hM5 cells, Fluo-8 calcium fluorescence, ACh EC80 | inhibition, % at 3 µM | P08912;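 active means inhibition above a per-plate cutoff, the mean of that plate's test compounds plus 3 SD, cut at about 27% in these data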;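 further: 0% = acetylcholine EC80 with DMSO and 100% = DMSO without agonist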
CHRM5 PAM: CHRM5 positive allosteric modulation; P08912; CHO-K1 hM5, Fluo-8 calcium, ACh EC20 PAM; 0% = ACh EC20, 100% = ACh EC100; activation, % at 3 µM; actives 0.3% (n = 360,000); AID 624038;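 active means activation above the run cutoff, the mean activation of all test compounds plus 3 SD, cut at about 18% in these data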
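system = human M5 receptor in CHO-K1 cells | compound = one concentration, 3 µM final (nominal) | schedule = Post-acetylcholine fluorescence recording 140 s | signal = Fluo-8 calcium dye fluorescence, kinetic read | benchmarks = low control EC20 acetylcholine (0%), high control EC100 acetylcholine (100%) | repeats = singlicate, one well per test compound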
* marks the source's active call; other numbers are inactive results.

SMILES	CHRM5 agonist	CHRM4 PAM	CHRM4 agonist	CHRM4 antagonist	M5 antag	CHRM5 PAM
CC(=O)N1CCN(c2ccc(NCc3ccc4c(c3)OCO4)cc2)CC1	-1	23*	2	17	-7	-1
CCN1/C(=C/C(C)=O)Sc2ccc(OC)cc21	-8	6	-1	1	1	13
CCOC(=O)c1c(C)[nH]c(C)c1C(=O)CSc1ncccn1	0	6	1	-13	-1	25*
Cc1nc2scc(C)n2c(=O)c1S(=O)(=O)N1CCN(c2ccccn2)CC1	-2	4	6	-16	4	-2
CCCCc1nnc(NC(=O)c2oc3ccc(OC)cc3c2C)s1	-3	15	0	-15	-16	19*
O=C(CNC1CCCCC1)Nc1cccc([N+](=O)[O-])c1	0	0	1	0	5	3
CC(NC(=O)CCNS(=O)(=O)c1ccccc1)c1ccccc1 (configuration not stated)	-5	22*	0	10	5	-1
O=C(CSc1nncc2ccccc12)N1CCCCC1	-4	-10	0	2	-10	-1
Cc1ccc(C(=O)NCCSC2CCCCC2)cc1S(=O)(=O)Nc1ccccc1	-2	-12	6	6	-2	-6
CC(=O)Nc1ccc(CN2CCCC(C(=O)c3ccc(C(F)(F)F)cc3)C2)cc1 (configuration not stated)	-11	-22	4	24	-8	-5
Cc1ccc(C2CC(c3ccccc3)=NN2C(=S)Nc2ccccc2)o1 (configuration not stated)	4	-11	7	39*	-2	2
O=C(COC(=O)c1ccccc1NS(=O)(=O)c1ccc(Cl)cc1)NCc1ccccc1	0	21*	2	0	-10	10
O=C(Nc1ccc(F)c(Cl)c1)Nc1csc2ccccc12	7	-11	20	18	34*	-26
CCOc1ccc(CN2CCC(Cc3ccccc3)CC2)cc1	-21	-16	1	26*	4	-1
COc1cc(C(=O)N2CCCC(c3cc(C(=O)NCc4ccc(F)cc4)no3)C2)cc(OC)c1C (configuration not stated)	-1	-1	10	-29	-5	3
O=c1[nH]c(C2CCN(S(=O)(=O)c3ccccc3)CC2)nc2c1nnn2Cc1ccccc1	-1	-27	2	67*	-5	3
Cc1cccc(C)c1NC(=O)CNC(=O)CCC(=O)N1CCOCC1	-1	-1	0	-17	8	-11
Fc1ccc(-c2csc3[n+]2CCS3)cc1	-16	4	0	0	-1	3
COc1ccc(N2CCN(C(=O)c3ccc(NC(=O)C4=CSCCO4)cc3)CC2)cc1	2	-6	2	3	-9	4
COC(=O)CSc1nc(-c2cccs2)ccc1C#N	-4	-30	4	74*	3	-8
CC(=O)OCc1c(C(F)(F)F)nn(C)c1Oc1cccc(C(F)(F)F)c1	-1	8	-1	6	-3	3
CNCCCC1c2ccccc2C=Cc2ccccc21	0	-18	4	91*	99*	-19
O=C(/C=C/c1ccccc1)N1CCC(N2CCC(C(=O)N3CCOCC3)CC2)CC1	-6	18	0	-13	-5	1
COc1cc(OC)c(NC(=O)/C=C/C(=O)O)cc1Cl	2	7	1	-17	-9	3
CC(=O)c1cccc(OCc2cc(C(=O)N(C)Cc3cnccn3)no2)c1	1	5	3	-8	1	1
CCOc1cc2c3c(c1)C1(OCCO1)C(=O)N3C(C)(C)CC2C (configuration not stated)	-7	2	-2	0	-4	0
